Measured values as given in ChEMBL document CHEMBL1212904, “Discovery of pyrrole-indoline-2-ones as Aurora kinase inhibitors with a different inhibition profile” (J Med Chem, 2010).
Calls of active or inactive are those of the source. The rule behind the calls is not given here.

Columns and labels:
[1] = target: T1, Platelet-derived growth factor receptor beta (Homo sapiens, UniProt P09619); assay: Inhibition of PDGFRbeta by radiometric method
[2] = target: Epidermal growth factor receptor (Homo sapiens) (UniProt P00533); assay: Inhibition of EGFR at 1 uM by radiometric method
[3] = target: 3-phosphoinositide-dependent protein kinase 1 (Homo sapiens) (UniProt O15530); assay: Inhibition of PDK1 at 1 uM by radiometric method
[4] = target: PI3K p110 beta/p85 alpha (Homo sapiens) (UniProt P27986+P42338); assay: Inhibition of PI3K (p110beta/p85-alpha) at 1 uM by radiometric method; assay type: protein-complex assay
[5] = target: Insulin-like growth factor 1 receptor (Homo sapiens) (UniProt P08069); assay: Inhibition of IGF1R at 1 uM by radiometric method
[6] = target: Phosphatidylinositol 5-phosphate 4-kinase type-2 gamma (Homo sapiens) (UniProt Q8TBX8); assay: Inhibition of PIP5K2C at 1 uM by KINOMEscan binding assay
[7] = target: ALK tyrosine kinase receptor (Homo sapiens) (UniProt Q9UM73); assay: Inhibition of ALK at 1 uM by radiometric method
[8] = target: Glycogen synthase kinase-3 beta (Homo sapiens) (UniProt P49841); assay: Inhibition of GSK3B at 1 uM by radiometric method
[9] = target: Mast/stem cell growth factor receptor Kit (Homo sapiens, UniProt P10721); assay: Inhibition of c-Kit at 1 uM by radiometric method
[10] = tested on: Serine/threonine-protein kinase B-raf (Homo sapiens), P15056 [V600E]; assay: Inhibition of b-Raf V600E mutant at 1 uM by radiometric method
[11] = target: T1, Platelet-derived growth factor receptor beta; assay: Inhibition of PDGFRbeta at 1 uM by radiometric method
[12] = target: T2, Aurora kinase A (Homo sapiens) (UniProt O14965); assay: Inhibition of aurora A in human HCT116 cells assessed as reduction of phosphorylated histone H3 at ser10 level measured at 1.25 to 40 uM after 3 hrs by Western blot analysis; assay type: cell-based; settings: HCT-116
T2 sequence (whole entry): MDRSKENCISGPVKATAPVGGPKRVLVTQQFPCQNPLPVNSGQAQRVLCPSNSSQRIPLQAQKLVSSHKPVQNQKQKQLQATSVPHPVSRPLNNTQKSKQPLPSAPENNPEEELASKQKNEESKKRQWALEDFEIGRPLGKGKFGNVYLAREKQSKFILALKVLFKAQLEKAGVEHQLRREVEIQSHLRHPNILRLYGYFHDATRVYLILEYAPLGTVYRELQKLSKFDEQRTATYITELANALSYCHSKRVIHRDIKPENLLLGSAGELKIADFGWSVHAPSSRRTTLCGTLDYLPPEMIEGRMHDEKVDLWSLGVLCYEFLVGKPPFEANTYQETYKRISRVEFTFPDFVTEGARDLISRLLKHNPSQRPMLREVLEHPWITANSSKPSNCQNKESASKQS
Summary of the method: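 HCT-116 cells were synchronized at G2/M with 200 ng/mL nocodazole for 17 h, then given inhibitor for a further 3.0 h. Cells were PBS-washed, boiled in 2× SDS sample buffer, and run on SDS-PAGE with immunoblotting. Rabbit antibodies detected pT288 Aurora A, total Aurora A, pS10 histone H3 and total H3; β-actin served as loading control.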

HCT-116 = assay: Antiproliferative activity against human HCT116 cells after 72 hrs by cell titer 96 assay; assay type: functional, cell-based; settings: HCT-116, 72 h
[13] = target: Fibroblast growth factor receptor 1 (Homo sapiens) (UniProt P11362); assay: Inhibition of FGFR1 at 1 uM by radiometric method
Sequence of Fibroblast growth factor receptor 1 (Homo sapiens) (P11362 22-822 limits assumed): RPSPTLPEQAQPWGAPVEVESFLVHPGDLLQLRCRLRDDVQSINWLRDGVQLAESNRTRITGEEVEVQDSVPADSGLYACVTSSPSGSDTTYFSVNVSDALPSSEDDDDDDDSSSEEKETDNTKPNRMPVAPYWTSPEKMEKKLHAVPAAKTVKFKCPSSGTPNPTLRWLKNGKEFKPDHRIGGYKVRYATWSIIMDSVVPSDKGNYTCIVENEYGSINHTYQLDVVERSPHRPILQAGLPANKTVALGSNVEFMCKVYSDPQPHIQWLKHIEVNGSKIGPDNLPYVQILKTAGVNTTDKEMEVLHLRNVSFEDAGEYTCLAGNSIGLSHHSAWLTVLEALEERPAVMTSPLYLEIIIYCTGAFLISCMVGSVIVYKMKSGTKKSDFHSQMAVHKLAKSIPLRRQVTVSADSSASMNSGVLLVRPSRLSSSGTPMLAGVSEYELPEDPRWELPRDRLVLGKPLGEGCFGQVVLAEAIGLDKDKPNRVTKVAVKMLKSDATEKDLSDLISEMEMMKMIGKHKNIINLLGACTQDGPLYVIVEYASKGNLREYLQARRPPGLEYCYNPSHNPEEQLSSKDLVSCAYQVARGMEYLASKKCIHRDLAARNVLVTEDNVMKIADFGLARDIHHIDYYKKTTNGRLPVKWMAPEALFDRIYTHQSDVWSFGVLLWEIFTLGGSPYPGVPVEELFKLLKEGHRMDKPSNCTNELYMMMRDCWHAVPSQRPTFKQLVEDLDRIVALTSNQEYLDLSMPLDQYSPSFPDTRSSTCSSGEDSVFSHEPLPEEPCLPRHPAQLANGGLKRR

[14] = target: Muscle, skeletal receptor tyrosine-protein kinase (Homo sapiens) (UniProt O15146); assay: Inhibition of MUSK at 1 uM by KINOMEscan binding assay
Sequence of Muscle, skeletal receptor tyrosine-protein kinase (Homo sapiens) (O15146 whole entry): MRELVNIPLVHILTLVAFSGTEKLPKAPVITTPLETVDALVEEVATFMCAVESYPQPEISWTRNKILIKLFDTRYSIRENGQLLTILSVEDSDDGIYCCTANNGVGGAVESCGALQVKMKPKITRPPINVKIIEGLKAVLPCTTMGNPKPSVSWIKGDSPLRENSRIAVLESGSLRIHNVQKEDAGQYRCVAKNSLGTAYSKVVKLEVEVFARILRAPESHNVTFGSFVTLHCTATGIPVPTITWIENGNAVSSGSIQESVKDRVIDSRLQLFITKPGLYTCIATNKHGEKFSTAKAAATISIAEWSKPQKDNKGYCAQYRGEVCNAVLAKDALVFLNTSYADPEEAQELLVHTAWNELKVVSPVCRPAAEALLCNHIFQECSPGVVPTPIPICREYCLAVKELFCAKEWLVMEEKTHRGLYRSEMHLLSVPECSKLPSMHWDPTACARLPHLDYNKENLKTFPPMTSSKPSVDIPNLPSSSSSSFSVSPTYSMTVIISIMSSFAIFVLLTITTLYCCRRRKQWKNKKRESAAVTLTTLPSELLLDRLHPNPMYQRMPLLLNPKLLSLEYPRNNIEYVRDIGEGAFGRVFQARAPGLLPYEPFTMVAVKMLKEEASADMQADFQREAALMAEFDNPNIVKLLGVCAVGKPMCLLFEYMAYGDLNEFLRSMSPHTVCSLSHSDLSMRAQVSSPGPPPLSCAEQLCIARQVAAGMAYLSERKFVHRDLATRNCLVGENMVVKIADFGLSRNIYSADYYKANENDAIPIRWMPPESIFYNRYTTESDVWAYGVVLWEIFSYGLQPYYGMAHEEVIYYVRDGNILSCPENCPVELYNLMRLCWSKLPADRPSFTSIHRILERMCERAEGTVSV

[15] = target: T3, Macrophage colony-stimulating factor 1 receptor (Homo sapiens, UniProt P07333); settings: 1 uM
T3 sequence (P07333 whole entry): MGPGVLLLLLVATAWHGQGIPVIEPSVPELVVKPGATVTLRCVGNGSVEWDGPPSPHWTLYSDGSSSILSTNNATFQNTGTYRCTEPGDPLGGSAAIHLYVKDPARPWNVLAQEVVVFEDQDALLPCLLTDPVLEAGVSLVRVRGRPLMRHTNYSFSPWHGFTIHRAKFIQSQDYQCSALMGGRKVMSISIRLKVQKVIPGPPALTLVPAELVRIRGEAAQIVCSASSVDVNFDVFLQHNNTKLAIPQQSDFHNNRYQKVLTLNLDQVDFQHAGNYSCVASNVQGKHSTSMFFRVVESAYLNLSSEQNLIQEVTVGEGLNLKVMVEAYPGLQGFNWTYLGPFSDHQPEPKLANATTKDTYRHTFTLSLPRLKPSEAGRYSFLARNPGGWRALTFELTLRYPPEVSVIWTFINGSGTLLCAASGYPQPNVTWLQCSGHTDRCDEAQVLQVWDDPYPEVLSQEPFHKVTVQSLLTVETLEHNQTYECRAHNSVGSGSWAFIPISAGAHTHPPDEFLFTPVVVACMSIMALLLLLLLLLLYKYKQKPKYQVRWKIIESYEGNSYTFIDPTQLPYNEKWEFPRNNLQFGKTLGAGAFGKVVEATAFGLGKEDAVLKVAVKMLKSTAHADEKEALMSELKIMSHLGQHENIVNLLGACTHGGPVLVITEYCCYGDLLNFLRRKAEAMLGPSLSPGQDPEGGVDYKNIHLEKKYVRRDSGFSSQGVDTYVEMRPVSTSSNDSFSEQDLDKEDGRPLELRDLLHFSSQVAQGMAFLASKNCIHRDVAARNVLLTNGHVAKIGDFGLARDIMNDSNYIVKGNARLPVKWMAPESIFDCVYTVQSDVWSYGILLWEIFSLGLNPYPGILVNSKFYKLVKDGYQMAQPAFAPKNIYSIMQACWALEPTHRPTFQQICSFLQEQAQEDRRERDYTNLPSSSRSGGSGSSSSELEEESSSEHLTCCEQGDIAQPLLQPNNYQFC

[16] = target: Cyclin-dependent kinase 1 (Homo sapiens) (UniProt P06493); assay: Inhibition of CDC2 at 1 uM by radiometric method
Sequence of Cyclin-dependent kinase 1 (Homo sapiens) (P06493 whole entry, looked up): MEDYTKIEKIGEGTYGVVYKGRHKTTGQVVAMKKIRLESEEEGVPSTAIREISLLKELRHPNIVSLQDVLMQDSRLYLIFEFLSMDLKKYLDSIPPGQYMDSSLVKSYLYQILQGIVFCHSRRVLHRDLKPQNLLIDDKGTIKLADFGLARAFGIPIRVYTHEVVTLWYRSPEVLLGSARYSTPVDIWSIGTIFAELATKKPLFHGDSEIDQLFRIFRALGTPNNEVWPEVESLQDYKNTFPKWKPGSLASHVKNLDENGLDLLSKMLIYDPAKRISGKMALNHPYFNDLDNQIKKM

[17] = target: T3, Macrophage colony-stimulating factor 1 receptor; assay: Inhibition of CSF1R by radiometric method
[18] = target: PI3-kinase p110-alpha/p85-alpha (Homo sapiens) (UniProt P27986+P42336); assay: Inhibition of PI3K (p110alpha/p85-alpha) at 1 uM by radiometric method; assay type: protein-complex assay
[19] = target: Ephrin type-A receptor 1 (Homo sapiens) (UniProt P21709); assay: Inhibition of EPHA1 at 1 uM by radiometric method
[20] = tested on: Epidermal growth factor receptor (Homo sapiens), P00533 [T790M]; assay: Inhibition of EGFR T790M mutant at 1 uM by radiometric method; assay type: protein assay
[21] = target: Serine/threonine-protein kinase 10 (Homo sapiens) (UniProt O94804); assay: Inhibition of LOK at 1 uM by KINOMEscan binding assay
[22] = target: Mitogen-activated protein kinase kinase kinase kinase 3 (Homo sapiens) (UniProt Q8IVH8); assay: Inhibition of MAP4K3 at 1 uM by KINOMEscan binding assay
[23] = Inhibition of CHK2 at 1 uM by radiometric method
[24] = target: Vascular endothelial growth factor receptor 2 (Homo sapiens, UniProt P35968); assay: Inhibition of VEGFR2 at 1 uM by radiometric method
[25] = target: RAC-alpha serine/threonine-protein kinase (Homo sapiens) (UniProt P31749); assay: Inhibition of AKT1 at 1 uM by radiometric method
[26] = target: Proto-oncogene tyrosine-protein kinase receptor Ret (Homo sapiens) (UniProt P07949); assay: Inhibition of RET at 1 uM by KINOMEscan binding assay
[27] = target: Serine/threonine-protein kinase mTOR (Homo sapiens) (UniProt P42345); assay: Inhibition of mTOR at 1 uM by radiometric method
[28] = target: Phosphorylase b kinase gamma catalytic chain, skeletal muscle/heart isoform (Homo sapiens) (UniProt Q16816); assay: Inhibition of PHKG1 at 1 uM by KINOMEscan binding assay
[29] = target: Mitogen-activated protein kinase 14 (Homo sapiens) (UniProt Q16539); assay: Inhibition of MAPK14 at 1 uM by radiometric method
Sequence of Mitogen-activated protein kinase 14 (Homo sapiens) (Q16539 whole entry): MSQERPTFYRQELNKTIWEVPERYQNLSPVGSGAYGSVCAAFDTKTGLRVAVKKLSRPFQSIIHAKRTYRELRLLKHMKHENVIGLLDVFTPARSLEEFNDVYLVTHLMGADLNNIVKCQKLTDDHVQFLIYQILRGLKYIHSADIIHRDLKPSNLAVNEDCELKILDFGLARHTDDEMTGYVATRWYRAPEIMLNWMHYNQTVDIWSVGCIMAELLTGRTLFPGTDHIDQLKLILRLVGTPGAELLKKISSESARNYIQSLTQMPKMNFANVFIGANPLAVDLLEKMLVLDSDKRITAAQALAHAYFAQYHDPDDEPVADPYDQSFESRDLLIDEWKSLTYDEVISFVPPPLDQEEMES

[30] = target: Receptor-type tyrosine-protein kinase FLT3 (Homo sapiens) (UniProt P36888); assay: Inhibition of FLT3 at 1 uM by radiometric method
HT-29 = assay: Antiproliferative activity against human HT-29 cells after 72 hrs by cell titer 96 assay; assay type: functional, cell-based; settings: HT-29, 72 h
[31] = target: RAF proto-oncogene serine/threonine-protein kinase (Homo sapiens) (UniProt P04049); assay: Inhibition of c-Raf at 1 uM by radiometric method
Sequence of RAF proto-oncogene serine/threonine-protein kinase (Homo sapiens) (P04049 whole entry): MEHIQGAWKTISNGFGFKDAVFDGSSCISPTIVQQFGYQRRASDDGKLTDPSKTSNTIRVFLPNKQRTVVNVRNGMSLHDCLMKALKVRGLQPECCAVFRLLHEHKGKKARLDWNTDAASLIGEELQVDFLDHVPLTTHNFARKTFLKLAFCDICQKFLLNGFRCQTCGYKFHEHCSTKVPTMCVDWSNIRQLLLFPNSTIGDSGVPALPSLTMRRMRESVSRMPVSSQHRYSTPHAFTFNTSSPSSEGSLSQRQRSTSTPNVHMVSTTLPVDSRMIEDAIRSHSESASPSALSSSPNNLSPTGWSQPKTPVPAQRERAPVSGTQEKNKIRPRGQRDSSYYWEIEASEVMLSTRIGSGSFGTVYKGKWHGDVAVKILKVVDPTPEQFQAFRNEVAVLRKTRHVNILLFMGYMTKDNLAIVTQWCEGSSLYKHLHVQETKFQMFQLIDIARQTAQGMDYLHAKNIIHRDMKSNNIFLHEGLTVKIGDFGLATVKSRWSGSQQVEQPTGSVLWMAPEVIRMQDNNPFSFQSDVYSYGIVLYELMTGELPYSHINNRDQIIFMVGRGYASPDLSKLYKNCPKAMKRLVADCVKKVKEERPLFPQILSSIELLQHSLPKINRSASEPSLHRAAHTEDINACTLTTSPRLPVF

T1 sequence (P09619 whole entry): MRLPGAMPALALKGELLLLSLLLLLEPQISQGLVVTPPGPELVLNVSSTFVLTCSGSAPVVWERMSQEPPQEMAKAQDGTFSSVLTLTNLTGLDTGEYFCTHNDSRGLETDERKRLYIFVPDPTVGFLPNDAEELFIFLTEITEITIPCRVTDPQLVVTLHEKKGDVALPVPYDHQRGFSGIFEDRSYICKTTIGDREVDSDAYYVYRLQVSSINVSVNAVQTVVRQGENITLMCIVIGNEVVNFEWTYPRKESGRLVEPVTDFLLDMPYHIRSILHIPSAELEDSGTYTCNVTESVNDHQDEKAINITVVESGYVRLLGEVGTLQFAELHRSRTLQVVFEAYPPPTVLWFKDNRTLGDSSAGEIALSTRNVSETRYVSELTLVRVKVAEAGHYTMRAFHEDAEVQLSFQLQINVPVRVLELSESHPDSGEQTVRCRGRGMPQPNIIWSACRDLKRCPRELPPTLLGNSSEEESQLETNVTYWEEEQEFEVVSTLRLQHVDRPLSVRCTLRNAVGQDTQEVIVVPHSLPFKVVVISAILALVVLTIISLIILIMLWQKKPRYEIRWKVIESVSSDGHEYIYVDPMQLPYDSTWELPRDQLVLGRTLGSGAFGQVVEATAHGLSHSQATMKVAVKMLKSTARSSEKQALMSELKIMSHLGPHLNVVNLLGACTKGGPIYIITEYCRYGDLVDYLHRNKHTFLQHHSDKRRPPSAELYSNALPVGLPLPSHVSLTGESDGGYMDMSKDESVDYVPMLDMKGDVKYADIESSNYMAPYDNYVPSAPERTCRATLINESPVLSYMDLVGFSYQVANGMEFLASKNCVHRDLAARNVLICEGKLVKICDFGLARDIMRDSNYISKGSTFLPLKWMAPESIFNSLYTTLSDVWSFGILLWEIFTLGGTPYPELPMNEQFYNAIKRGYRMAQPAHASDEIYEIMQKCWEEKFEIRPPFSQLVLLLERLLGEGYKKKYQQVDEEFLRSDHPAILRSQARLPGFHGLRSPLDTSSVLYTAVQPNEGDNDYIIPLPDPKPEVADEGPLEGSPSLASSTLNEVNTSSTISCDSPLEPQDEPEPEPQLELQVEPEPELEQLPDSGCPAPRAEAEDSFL

SMILES | IC50 [1] [µM] | inhibition [2] [%] | inhibition [3] [%] | inhibition [4] [%] | inhibition [5] [%] | residual activity [6] [%] | inhibition [7] [%] | inhibition [8] [%] | inhibition [9] [%] | inhibition [10] [%] | inhibition [11] [%] | inhibition [12] | IC50 (HCT-116) [µM] | inhibition [13] [%] | residual activity [14] [%] | inhibition [15] [%] | inhibition [16] [%] | IC50 [17] [µM] | inhibition [18] [%] | inhibition [19] [%] | further results
CCOC(=O)CCc1c(/C=C2\C(=O)Nc3ccc(NS(=O)(=O)c4ccccc4)cc32)[nH]c2c1C(=O)CCC2 | > 1 | 5 | 24 | 1 | 24 | < 10 | 80 | 47 | 41 | 3 | 47 | Active | 3.74 | 77 | < 10 | 34 | 33 | > 1 | 11 | 29 | inhibition [20]: 14%; residual activity [21]: < 10%; residual activity [22]: < 10%; inhibition [23]: 17%; inhibition [24]: 74%; inhibition [25]: 11%; residual activity [26]: < 10%; inhibition [27]: 9%; residual activity [28]: < 10%; inhibition [29]: 4%; inhibition [30]: 97%; IC50 (HT-29): 3.23 µM; inhibition [31]: -8%
CN(C)CCCc1c(/C=C2\C(=O)Nc3ccc(NS(=O)(=O)c4ccccc4)cc32)[nH]c2c1C(=O)CCC2 | < 1 | 4 | 11 | -2 | 6 | < 10 | 85 | 24 | 65 | -4 | 70 | Active | 3.69 | 41 | < 10 | 56 | 12 | < 1 | 5 | 24 | inhibition [20]: 8%; residual activity [21]: < 10%; residual activity [22]: < 10%; inhibition [23]: 56%; inhibition [24]: 51%; inhibition [25]: 9%; residual activity [26]: < 10%; inhibition [27]: 25%; residual activity [28]: < 10%; inhibition [29]: 11%; inhibition [30]: 95%; IC50 (HT-29): 2.97 µM; inhibition [31]: -7%
